Measurements published in ChEMBL document CHEMBL3758168, “Hybrid triazoles: Design and synthesis as potential dual inhibitor of growth and efflux inhibition in tuberculosis” (Eur J Med Chem, 2016).
Values after ≈ are worked out from the molar mass of the structure shown.

Assays:
[1] = system: Mycolicibacterium smegmatis; experiment: Anti-tubercular activity against Mycobacterium smegmatis MC2 155 ATCC 700084 after 3 days by microdilution method; type: functional; details: MC2 155 ATCC 700084, 72 h
In short: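 M. smegmatis mc2155 grown in MB7H9 + 10% OADC at 37 °C with shaking to OD600 0.8. Inoculum set to 0.5 McFarland, diluted 1:100, and mixed 1:1 with two-fold serial dilutions in MB7H9. Plates incubated 3 days at 37 °C with growth and sterility controls. MIC taken as the lowest concentration with no visible growth.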

[2] = Cytotoxicity against human MDM assessed as cell viability after 3 days by Alamar blue dye-based fluorocytometric analysis relative to control; details: 72 h
[3] = system: Mycobacterium tuberculosis; experiment: Antibacterial activity against Mycobacterium tuberculosis H37Rv ATCC 27294T assessed as isoniazid MIC at 0.25 ug/ml after 7 days by microdilution checkerboard assay; type: functional; details: 168 h
In short: (§1)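 Two-dimensional checkerboard in H37Rv at 10^5 CFU/ml in MB7H9/OADC. Partner drug (amikacin, EtBr, isoniazid, ofloxacin or rifampin) two-fold serially diluted across columns 3-11. Test compound two-fold serially diluted down rows 2-6. Plates incubated 7 days at 37 °C, then MTT added overnight. […] Run in triplicate.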

[4] = system: Mycobacterium tuberculosis; experiment: Antibacterial activity against Mycobacterium tuberculosis H37Rv ATCC 27294T assessed as isoniazid MIC at 0.12 ug/ml after 7 days by microdilution checkerboard assay; type: functional; details: 168 h; in short: as §1
[5] = system: Mycobacterium tuberculosis; experiment: Antibacterial activity against Mycobacterium tuberculosis H37Rv ATCC 27294T assessed as ethidium bromide MIC at 0.12 ug/ml after 7 days by microdilution checkerboard assay; type: functional; details: 168 h; in short: as §1
[6] = system: Mycobacterium tuberculosis; experiment: Antibacterial activity against Mycobacterium tuberculosis H37Rv ATCC 27294T assessed as ethidium bromide MIC at 0.25 ug/ml after 7 days by microdilution checkerboard assay; type: functional; details: 168 h; in short: as §1
[7] = system: Mycobacterium tuberculosis; experiment: Antibacterial activity against Mycobacterium tuberculosis H37Rv ATCC 27294T assessed as ethidium bromide MIC at 0.5 ug/ml after 7 days by microdilution checkerboard assay; type: functional; details: 168 h; in short: as §1
[8] = system: Mycobacterium tuberculosis; experiment: Antibacterial activity against Mycobacterium tuberculosis H37Rv ATCC 27294T assessed as ethidium bromide MIC at 1 ug/ml after 7 days by microdilution checkerboard assay; type: functional; details: 168 h; in short: as §1
[9] = system: Mycobacterium tuberculosis; experiment: Antibacterial activity against Mycobacterium tuberculosis H37Rv ATCC 27294T assessed as ethidium bromide MIC at 2 ug/ml after 7 days by microdilution checkerboard assay; type: functional; details: 168 h; in short: as §1
[10] = system: Mycobacterium tuberculosis; experiment: Antibacterial activity against Mycobacterium tuberculosis H37Rv ATCC 27294T assessed as ethidium bromide MIC at 4 ug/ml after 7 days by microdilution checkerboard assay; type: functional; details: 168 h; in short: as §1
[11] = system: Mycobacterium tuberculosis; experiment: Antibacterial activity against Mycobacterium tuberculosis H37Rv ATCC 27294T assessed as ethidium bromide MIC at 8 ug/ml after 7 days by microdilution checkerboard assay; type: functional; details: 168 h; in short: as §1
[12] = system: Mycobacterium tuberculosis; experiment: Antibacterial activity against Mycobacterium tuberculosis H37Rv ATCC 27294T assessed as ofloxacin MIC at 0.12 ug/ml after 7 days by microdilution checkerboard assay; type: functional; details: 168 h; in short: as §1
[13] = system: Mycobacterium tuberculosis; experiment: Antibacterial activity against Mycobacterium tuberculosis H37Rv ATCC 27294T assessed as ofloxacin MIC at 0.25 ug/ml after 7 days by microdilution checkerboard assay; type: functional; details: 168 h; in short: as §1
[14] = system: Mycobacterium tuberculosis; experiment: Antibacterial activity against Mycobacterium tuberculosis H37Rv ATCC 27294T assessed as ofloxacin MIC at 0.5 ug/ml after 7 days by microdilution checkerboard assay; type: functional; details: 168 h; in short: as §1
[15] = system: Mycobacterium tuberculosis; experiment: Antibacterial activity against Mycobacterium tuberculosis H37Rv ATCC 27294T assessed as ofloxacin MIC at 1 ug/ml after 7 days by microdilution checkerboard assay; type: functional; details: 168 h; in short: as §1
[16] = system: Mycobacterium tuberculosis; experiment: Antibacterial activity against Mycobacterium tuberculosis H37Rv ATCC 27294T assessed as ofloxacin MIC at 2 ug/ml after 7 days by microdilution checkerboard assay; type: functional; details: 168 h; in short: as §1
[17] = system: Mycobacterium tuberculosis; experiment: Antibacterial activity against Mycobacterium tuberculosis H37Rv ATCC 27294T assessed as ofloxacin MIC at 4 ug/ml after 7 days by microdilution checkerboard assay; type: functional; details: 168 h; in short: as §1
[18] = system: Mycobacterium tuberculosis; experiment: Antibacterial activity against Mycobacterium tuberculosis H37Rv ATCC 27294T assessed as ofloxacin MIC at 8 ug/ml after 7 days by microdilution checkerboard assay; type: functional; details: 168 h; in short: as §1
[19] = system: Mycobacterium tuberculosis; experiment: Antibacterial activity against Mycobacterium tuberculosis H37Rv ATCC 27294T assessed as amikacin MIC at 0.12 ug/ml after 7 days by microdilution checkerboard assay; type: functional; details: 168 h; in short: as §1
[20] = system: Mycobacterium tuberculosis; experiment: Antibacterial activity against Mycobacterium tuberculosis H37Rv ATCC 27294T assessed as amikacin MIC at 0.25 ug/ml after 7 days by microdilution checkerboard assay; type: functional; details: 168 h; in short: as §1
[21] = system: Mycobacterium tuberculosis; experiment: Antibacterial activity against Mycobacterium tuberculosis H37Rv ATCC 27294T assessed as amikacin MIC at 0.5 ug/ml after 7 days by microdilution checkerboard assay; type: functional; details: 168 h; in short: as §1
[22] = system: Mycobacterium tuberculosis; experiment: Antibacterial activity against Mycobacterium tuberculosis H37Rv ATCC 27294T assessed as amikacin MIC at 1 ug/ml after 7 days by microdilution checkerboard assay; type: functional; details: 168 h; in short: as §1
[23] = system: Mycobacterium tuberculosis; experiment: Antibacterial activity against Mycobacterium tuberculosis H37Rv ATCC 27294T assessed as amikacin MIC at 2 ug/ml after 7 days by microdilution checkerboard assay; type: functional; details: 168 h; in short: as §1
[24] = system: Mycobacterium tuberculosis; experiment: Antibacterial activity against Mycobacterium tuberculosis H37Rv ATCC 27294T assessed as amikacin MIC at 4 ug/ml after 7 days by microdilution checkerboard assay; type: functional; details: 168 h; in short: as §1
[25] = system: Mycobacterium tuberculosis; experiment: Anti-tubercular activity against Mycobacterium tuberculosis H37Rv ATCC 27294T after 7 days by mircodilution method; type: functional; details: 168 h
In short: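 H37Rv grown static in MB7H9 + 10% OADC at 37 °C to OD600 0.8, then diluted to about 10^5 cells/ml. Mixed 1:1 with two-fold serial dilutions in MB7H9/OADC and incubated 7 days at 37 °C. MTT added to final 2.5% and plates incubated overnight. MIC is the lowest concentration with no colour change. Run in triplicate.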

[26] = system: Mycobacterium tuberculosis; experiment: Antibacterial activity against Mycobacterium tuberculosis H37Rv ATCC 27294T assessed as isoniazid MIC at 8 ug/ml after 7 days by microdilution checkerboard assay; type: functional; details: 168 h; in short: as §1
[27] = system: Mycobacterium tuberculosis; experiment: Antibacterial activity against Mycobacterium tuberculosis H37Rv ATCC 27294T assessed as isoniazid MIC at 4 ug/ml after 7 days by microdilution checkerboard; type: functional; details: 168 h; in short: as §1
[28] = system: Mycobacterium tuberculosis; experiment: Antibacterial activity against Mycobacterium tuberculosis H37Rv ATCC 27294T assessed as isoniazid MIC at 2 ug/ml after 7 days by microdilution checkerboard assay; type: functional; details: 168 h; in short: as §1
[29] = system: Mycobacterium tuberculosis; experiment: Antibacterial activity against Mycobacterium tuberculosis H37Rv ATCC 27294T assessed as isoniazid MIC at 1 ug/ml after 7 days by microdilution checkerboard assay; type: functional; details: 168 h; in short: as §1
[30] = system: Mycobacterium tuberculosis; experiment: Antibacterial activity against Mycobacterium tuberculosis H37Rv ATCC 27294T assessed as isoniazid MIC at 0.5 ug/ml after 7 days by microdilution checkerboard assay; type: functional; details: 168 h; in short: as §1
[31] = system: Mycobacterium tuberculosis; experiment: Antibacterial activity against Mycobacterium tuberculosis H37Rv ATCC 27294T assessed as amikacin MIC at 8 ug/ml after 7 days by microdilution checkerboard assay; type: functional; details: 168 h; in short: as §1
[32] = system: Mycobacterium tuberculosis; experiment: Antibacterial activity against Mycobacterium tuberculosis H37Rv ATCC 27294T assessed as rifampin MIC at 0.12 ug/ml after 7 days by microdilution checkerboard assay; type: functional; details: 168 h; in short: as §1
[33] = system: Mycobacterium tuberculosis; experiment: Antibacterial activity against Mycobacterium tuberculosis H37Rv ATCC 27294T assessed as rifampin MIC at 0.25 ug/ml after 7 days by microdilution checkerboard assay; type: functional; details: 168 h; in short: as §1
[34] = system: Mycobacterium tuberculosis; experiment: Antibacterial activity against Mycobacterium tuberculosis H37Rv ATCC 27294T assessed as rifampin MIC at 0.5 ug/ml after 7 days by microdilution checkerboard assay; type: functional; details: 168 h
In short: (§2)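 M. tuberculosis H37Rv grown in MB7H9 + 10% OADC at 37 °C to OD600 0.8; plates inoculated at 10^5 CFU/ml. Rifampicin two-fold serially diluted across columns, test compound two-fold diluted down rows (two-dimensional checkerboard). Sealed, 37 °C for seven days, then MTT added and incubated overnight. MIC read as no colour change. Triplicate.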

[35] = system: Mycobacterium tuberculosis; experiment: Antibacterial activity against Mycobacterium tuberculosis H37Rv ATCC 27294T assessed as rifampin MIC at 1 ug/ml after 7 days by microdilution checkerboard assay; type: functional; details: 168 h; in short: as §2
[36] = system: Mycobacterium tuberculosis; experiment: Antibacterial activity against Mycobacterium tuberculosis H37Rv ATCC 27294T assessed as rifampin MIC at 2 ug/ml after 7 days by microdilution checkerboard assay; type: functional; details: 168 h; in short: as §2
[37] = system: Mycobacterium tuberculosis; experiment: Antibacterial activity against Mycobacterium tuberculosis H37Rv ATCC 27294T assessed as rifampin MIC at 4 ug/ml after 7 days by microdilution checkerboard assay; type: functional; details: 168 h; in short: as §2
[38] = system: Mycobacterium tuberculosis; experiment: Antibacterial activity against Mycobacterium tuberculosis H37Rv ATCC 27294T assessed as rifampin MIC at 8 ug/ml after 7 days by microdilution checkerboard assay; type: functional; details: 168 h; in short: as §2

Structure (SMILES): CSc1ccc2c(c1)N(CCC1CCCCN1C)c1ccccc1S2 (stereo not drawn) [THIORIDAZINE]
- MIC [1]: 31 µg/mL (≈ 83.7 µM)
- IC50 [2]: 5.5 µg/mL (≈ 14.8 µM)
- MIC [3]: 0.1 µg/mL
- MIC [4]: 0.1 µg/mL
- MIC [5]: 12.5 µg/mL
- MIC [6]: 12.5 µg/mL
- MIC [7]: 6.25 µg/mL
- MIC [8]: 6.25 µg/mL
- MIC [9]: 3.12 µg/mL
- MIC [10]: 1.56 µg/mL
- MIC [11]: 0.195 µg/mL
- MIC [12]: 2 µg/mL
- MIC [13]: 2 µg/mL
- MIC [14]: 1 µg/mL
- MIC [15]: 1 µg/mL
- MIC [16]: 1 µg/mL
- MIC [17]: 1 µg/mL
- MIC [18]: 0.0312 µg/mL
- MIC [19]: 1 µg/mL
- MIC [20]: 1 µg/mL
- MIC [21]: 1 µg/mL
- MIC [22]: 1 µg/mL
- MIC [23]: 1 µg/mL
- MIC [24]: 0.25 µg/mL
- MIC [25]: 16 µg/mL (≈ 43.2 µM)
- MIC [26]: 1.56 ng/mL
- MIC [27]: 0.0125 µg/mL
- MIC [28]: 0.1 µg/mL
- MIC [29]: 0.1 µg/mL
- MIC [30]: 0.1 µg/mL
- MIC [31]: 0.0312 µg/mL
- MIC [32]: 1 µg/mL
- MIC [33]: 0.5 µg/mL
- MIC [34]: 0.5 µg/mL
- MIC [35]: 0.5 µg/mL
- MIC [36]: 0.5 µg/mL
- MIC [37]: 0.5 µg/mL
- MIC [38]: 0.0156 µg/mL
